Laboratory results reported in ChEMBL document CHEMBL3407388, “Synthesis, anticancer activity and molecular docking studies on a series of heterocyclic trans-cyanocombretastatin analogues as antitubulin agents” (2015).

Tests used:
Type in all cases: functional
NCI-H460 = assay: Cytotoxicity against human NCI-H460 cells assessed as growth inhibition after 48 hrs by SRB assay; conditions: NCI-H460, 48 h
How it was run: (§1)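 NCI 60-cell panel; compounds passing a single-dose screen (10−5 M, 48 h) were tested at five 10-fold dilutions (10−4 to 10−8 M) with 48 h drug exposure. GI50 is the molar concentration giving 50% reduction in net cell growth relative to cell numbers on day 0.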

SK-MEL-5 = assay: Cytotoxicity against human SK-MEL-5 cells assessed as growth inhibition after 48 hrs by SRB assay; conditions: SK-MEL-5, 48 h; how it was run: as §1
MCF7 = assay: Cytotoxicity against human MCF7 cells assessed as growth inhibition after 48 hrs by SRB assay; conditions: MCF7, 48 h; how it was run: as §1
[1] = Cytotoxicity against human OVCAR3 cells assessed as growth inhibition after 48 hrs by SRB assay; conditions: OVCAR-3, 48 h; how it was run: as §1
COLO 205 = assay: Cytotoxicity against human COLO205 cells assessed as growth inhibition after 48 hrs by SRB assay; conditions: COLO 205, 48 h; how it was run: as §1
RPMI-8226 = assay: Cytotoxicity against human RPMI8226 cells assessed as growth inhibition after 48 hrs by SRB assay; conditions: RPMI-8226, 48 h; how it was run: as §1
SNB-19 = assay: Cytotoxicity against human SNB19 cells assessed as growth inhibition after 48 hrs by SRB assay; conditions: SNB-19, 48 h; how it was run: as §1
[2] = Cytotoxicity against human PC3 cells assessed as growth inhibition after 48 hrs by SRB assay; conditions: PC-3, 48 h; how it was run: as §1
RXF 393 = assay: Cytotoxicity against human RXF393 cells assessed as growth inhibition after 48 hrs by SRB assay; conditions: RXF 393, 48 h; how it was run: as §1
IGROV-1 = assay: Cytotoxicity against human IGROV1 cells assessed as growth inhibition after 48 hrs by SRB assay; conditions: IGROV-1, 48 h; how it was run: as §1
HL-60(TB) = assay: Cytotoxicity against human HL-60(TB) cells assessed as growth inhibition after 48 hrs by SRB assay; conditions: HL-60, 48 h
How it was run: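 NCI 60-cell panel, leukemia subpanel. Five-dose screen at 10-fold dilutions from 10−4 to 10−8 M with 48 h drug exposure. GI50 is the molar concentration giving 50% reduction in net cell growth compared with cell numbers on day 0.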

SF-539 = assay: Cytotoxicity against human SF539 cells assessed as growth inhibition after 48 hrs by SRB assay; conditions: SF-539, 48 h; how it was run: as §1
[3] = Cytotoxicity against human UO31 cells assessed as growth inhibition after 48 hrs by SRB assay; conditions: UO-31, 48 h
SF-295 = assay: Cytotoxicity against human SF295 cells assessed as growth inhibition after 48 hrs by SRB assay; conditions: SF-295, 48 h; how it was run: as §1
MOLT-4 = assay: Cytotoxicity against human MOLT4 cells assessed as growth inhibition after 48 hrs by SRB assay; conditions: MOLT-4, 48 h; how it was run: as §1
[4] = Cytotoxicity against human OVCAR8 cells assessed as growth inhibition after 48 hrs by SRB assay; conditions: OVCAR-8, 48 h; how it was run: as §1
TK-10 = assay: Cytotoxicity against human TK10 cells assessed as growth inhibition after 48 hrs by SRB assay; conditions: TK-10, 48 h
NCI-H23 = assay: Cytotoxicity against human NCI-H23 cells assessed as growth inhibition after 48 hrs by SRB assay; conditions: NCI-H23, 48 h; how it was run: as §1
MDA-MB-435 = assay: Cytotoxicity against human MDA-MB-435 cells assessed as growth inhibition after 48 hrs by SRB assay; conditions: MDA-MB-435, 48 h; how it was run: as §1
SN12C = assay: Cytotoxicity against human SN12C cells assessed as growth inhibition after 48 hrs by SRB assay; how it was run: as §1
M14 = assay: Cytotoxicity against human M14 cells assessed as growth inhibition after 48 hrs by SRB assay; conditions: M14, 48 h; how it was run: as §1
[5] = Cytotoxicity against human UACC62 cells assessed as growth inhibition after 48 hrs by SRB assay; conditions: UACC-62, 48 h
U-251 = assay: Cytotoxicity against human U251 cells assessed as growth inhibition after 48 hrs by SRB assay; conditions: U-251, 48 h
HT-29 = assay: Cytotoxicity against human HT-29 cells assessed as growth inhibition after 48 hrs by SRB assay; conditions: HT-29, 48 h; how it was run: as §1
LOX IMVI = assay: Cytotoxicity against human LOXIMVI cells assessed as growth inhibition after 48 hrs by SRB assay; how it was run: as §1
K562 = assay: Cytotoxicity against human K562 cells assessed as growth inhibition after 48 hrs by SRB assay; conditions: K562, 48 h; how it was run: as §1
CAKI-1 = assay: Cytotoxicity against human Caki1 cells assessed as growth inhibition after 48 hrs by SRB assay; conditions: CAKI-1, 48 h; how it was run: as §1
KM12 = assay: Cytotoxicity against human KM12 cells assessed as growth inhibition after 48 hrs by SRB assay; conditions: KM12, 48 h; how it was run: as §1
DU-145 = assay: Cytotoxicity against human DU145 cells assessed as growth inhibition after 48 hrs by SRB assay; conditions: DU-145, 48 h; how it was run: as §1
[6] = Cytotoxicity against human HCT15 cells assessed as growth inhibition after 48 hrs by SRB assay; conditions: HCT-15, 48 h; how it was run: as §1
[7] = Cytotoxicity against human NCI-ADR-RES cells assessed as growth inhibition after 48 hrs by SRB assay; how it was run: as §1
BT-549 = assay: Cytotoxicity against human BT549 cells assessed as growth inhibition after 48 hrs by SRB assay; conditions: BT-549, 48 h; how it was run: as §1
SK-OV-3 = assay: Cytotoxicity against human SKOV3 cells assessed as growth inhibition after 48 hrs by SRB assay; conditions: SK-OV-3, 48 h; how it was run: as §1
A498 = assay: Cytotoxicity against human A498 cells assessed as growth inhibition after 48 hrs by SRB assay; conditions: A498, 48 h; how it was run: as §1
HCC 2998 = assay: Cytotoxicity against human HCC2998 cells assessed as growth inhibition after 48 hrs by SRB assay; conditions: HCC 2998, 48 h; how it was run: as §1
[8] = Cytotoxicity against human OVCAR4 cells assessed as growth inhibition after 48 hrs by SRB assay; conditions: OVCAR-4, 48 h; how it was run: as §1
NCI-H226 = assay: Cytotoxicity against human NCI-H226 cells assessed as growth inhibition after 48 hrs by SRB assay; conditions: NCI-H226, 48 h; how it was run: as §1
786-0 = assay: Cytotoxicity against human 786-0 cells assessed as growth inhibition after 48 hrs by SRB assay; conditions: 786-0, 48 h; how it was run: as §1
MDA-MB-231 = assay: Cytotoxicity against human MDA-MB-231 cells assessed as growth inhibition after 48 hrs by SRB assay; conditions: MDA-MB-231, 48 h; how it was run: as §1
[9] = Cytotoxicity against human OVCAR5 cells assessed as growth inhibition after 48 hrs by SRB assay; conditions: OVCAR-5, 48 h; how it was run: as §1
[10] = Cytotoxicity against human Hs578T cells assessed as growth inhibition after 48 hrs by SRB assay; conditions: Hs-578T; how it was run: as §1
SW-620 = assay: Cytotoxicity against human SW620 cells assessed as growth inhibition after 48 hrs by SRB assay; conditions: SW-620, 48 h
SF-268 = assay: Cytotoxicity against human SF268 cells assessed as growth inhibition after 48 hrs by SRB assay; conditions: SF-268, 48 h; how it was run: as §1

SMILES: COc1cc(/C(C#N)=C/c2coc3ccccc23)cc(OC)c1OC
- GI50 (NCI-H460): 839 nM
- GI50 (SK-MEL-5): 336 nM
- GI50 (MCF7): 376 nM
- GI50 [1]: 277 nM
- GI50 (COLO 205): 449 nM
- GI50 (RPMI-8226): 2470 nM
- GI50 (SNB-19): 3630 nM
- GI50 [2]: 1840 nM
- GI50 (RXF 393): 496 nM
- GI50 (IGROV-1): 3060 nM
- GI50 (HL-60(TB)): 1030 nM
- GI50 (SF-539): 442 nM
- GI50 [3]: 2890 nM
- GI50 (SF-295): 446 nM
- GI50 (MOLT-4): 3820 nM
- GI50 [4]: 2900 nM
- GI50 (TK-10): 2100 nM
- GI50 (NCI-H23): 4580 nM
- GI50 (MDA-MB-435): 278 nM
- GI50 (SN12C): 2170 nM
- GI50 (M14): 667 nM
- GI50 [5]: 519 nM
- GI50 (U-251): 605 nM
- GI50 (HT-29): 394 nM
- GI50 (LOX IMVI): 993 nM
- GI50 (K562): 513 nM
- GI50 (CAKI-1): 650 nM
- GI50 (KM12): 586 nM
- GI50 (DU-145): 1880 nM
- GI50 [6]: 492 nM
- GI50 [7]: 382 nM
- GI50 (BT-549): 927 nM
- GI50 (SK-OV-3): 1710 nM
- GI50 (A498): 458 nM
- GI50 (HCC 2998): 4130 nM
- GI50 [8]: 2610 nM
- GI50 (NCI-H226): 6200 nM
- GI50 (786-0): 6110 nM
- GI50 (MDA-MB-231): 1710 nM
- GI50 [9]: 3330 nM
- GI50 [10]: 2030 nM
- GI50 (SW-620): 504 nM
- GI50 (SF-268): 4790 nM

SMILES: COc1cc(/C(C#N)=C/c2nc3ccccc3s2)cc(OC)c1OC
- GI50 (NCI-H460): 336 nM
- GI50 (SK-MEL-5): 100 nM
- GI50 (MCF7): 34 nM
- GI50 [1]: 31 nM
- GI50 (COLO 205): 36 nM
- GI50 (RPMI-8226): 237 nM
- GI50 (SNB-19): 2490 nM
- GI50 [2]: 341 nM
- GI50 (RXF 393): 148 nM
- GI50 (IGROV-1): 1270 nM
- GI50 (HL-60(TB)): 66 nM
- GI50 (SF-539): 97 nM
- GI50 [3]: 83 nM
- GI50 (SF-295): 508 nM
- GI50 (MOLT-4): 9200 nM
- GI50 [4]: 438 nM
- GI50 (TK-10): 63 nM
- GI50 (NCI-H23): 3250 nM
- GI50 (MDA-MB-435): 21 nM
- GI50 (SN12C): 515 nM
- GI50 (M14): 193 nM
- GI50 [5]: 52 nM
- GI50 (U-251): 1650 nM
- GI50 (HT-29): 37 nM
- GI50 (LOX IMVI): 73 nM
- GI50 (K562): 51 nM
- GI50 (CAKI-1): 47 nM
- GI50 (KM12): 278 nM
- GI50 (DU-145): 333 nM
- GI50 [6]: 45 nM
- GI50 [7]: 59 nM
- GI50 (BT-549): 12200 nM
- GI50 (SK-OV-3): 626 nM
- GI50 (A498): 198 nM
- GI50 (HCC 2998): 297 nM
- GI50 [8]: 3860 nM
- GI50 (NCI-H226): 844 nM
- GI50 (786-0): 1060 nM
- GI50 (MDA-MB-231): 992 nM
- GI50 [9]: 347 nM
- GI50 [10]: 1290 nM
- GI50 (SW-620): 38 nM
- GI50 (SF-268): 1030 nM
